According to ChEMBL document CHEMBL1123784, “Quantitative structure-activity relationship of triazine-antifolate inhibition of Leishmania dihydrofolate reductase and cell growth” (J Med Chem, 1987):

Assays:
[1] = target: Bifunctional dihydrofolate reductase-thymidylate synthase (Leishmania major, UniProt P07382); assay: Inhibition of dihydrofolate reductase (DHFR) from Leishmania major; details: read-out: Log 1/Ki (converted)
Leishmania major = assay: Growth inhibition against Leishmania major promastigotes in culture; format: functional, organism-based; details: read-out: Log 1/EC50 (converted)
Outline: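 Seeded at 5 × 10⁶ cells/mL with four to six inhibitor concentrations spanning the I50. Coulter-counted daily for 5 days or until out of log phase. EC50 = concentration halving growth rate versus drug-free medium, from log dose vs percent growth plot.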

Sequence of Bifunctional dihydrofolate reductase-thymidylate synthase (P07382 whole entry): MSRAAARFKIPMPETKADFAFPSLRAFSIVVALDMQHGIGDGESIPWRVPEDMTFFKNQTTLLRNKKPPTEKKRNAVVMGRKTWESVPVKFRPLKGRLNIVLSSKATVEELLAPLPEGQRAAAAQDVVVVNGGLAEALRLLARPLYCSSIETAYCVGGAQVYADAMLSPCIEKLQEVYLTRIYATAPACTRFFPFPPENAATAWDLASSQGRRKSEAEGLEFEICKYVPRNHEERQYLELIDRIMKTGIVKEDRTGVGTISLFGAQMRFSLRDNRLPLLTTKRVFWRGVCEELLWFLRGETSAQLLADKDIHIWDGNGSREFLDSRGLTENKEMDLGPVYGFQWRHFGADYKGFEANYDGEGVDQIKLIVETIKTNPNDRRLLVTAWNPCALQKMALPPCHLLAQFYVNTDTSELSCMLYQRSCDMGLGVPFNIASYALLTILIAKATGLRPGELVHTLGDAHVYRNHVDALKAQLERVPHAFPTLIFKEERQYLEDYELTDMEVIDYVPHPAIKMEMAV

Question: Which Ki [1] does the source give for `CCCCCCCCCOc1cccc(N2C(N)=NC(N)=NC2(C)C)c1` here?
Answer: Its Ki is 0.302 µM.

Question: Which Ki [1] does the source give for `CC1(C)N=C(N)N=C(N)N1c1cccc(C[Se]c2ccccc2)c1` here?
Answer: The Ki was 0.275 µM.

Question: Which results are given for `CC(C)c1cccc(OCc2cccc(N3C(N)=NC(N)=NC3(C)C)c2)c1`?
Answer: Ki [1]: 0.174 µM; EC50 (Leishmania major): 57.5 µM

Question: `CC1(C)N=C(N)N=C(N)N1c1cccc(CNc2cc(C(N)=O)cc(C(N)=O)c2)c1` was tested. Which Ki [1] did it give?
Answer: Its Ki is 0.513 µM.

Question: And the EC50 (Leishmania major)?
Answer: Its EC50 is 501 µM.

Question: How did the Ki [1] turn out when `CC1(C)N=C(N)N=C(N)N1c1cccc(CNc2ccc(Cl)cc2)c1` was run?
Answer: The Ki was 0.661 µM.

Question: What about the EC50 (Leishmania major) of the same compound?
Answer: Its EC50 is 263 µM.

Question: With `CC1(C)N=C(N)N=C(N)N1c1cccc(COc2cccc(-c3ccccc3)c2)c1` as the compound, how does the Ki [1] read?
Answer: Its Ki is 0.017 µM.

Question: And the EC50 (Leishmania major)?
Answer: Its EC50 is 22.9 µM.

Question: Which results are given for `CC1(C)N=C(N)N=C(N)N1c1cccc(COc2cccc3ccccc23)c1`?
Answer: Ki [1]: 0.0398 µM; EC50 (Leishmania major): 51.3 µM

Question: What does the source list for `Cc1cccc(OCc2cccc(N3C(N)=NC(N)=NC3(C)C)c2)c1`?
Answer: Ki [1]: 0.427 µM; EC50 (Leishmania major): 219 µM

Question: With `CC1(C)N=C(N)N=C(N)N1c1cccc(COc2cccc(NC(N)=O)c2)c1` as the compound, how does the Ki [1] read?
Answer: The Ki was 0.0912 µM.

Question: `CCCCCCCCCc1cccc(N2C(N)=NC(N)=NC2(C)C)c1` was tested. Which Ki [1] did it give?
Answer: The Ki was 0.0209 µM.

Question: What about the EC50 (Leishmania major) of the same compound?
Answer: Its EC50 is 8.51 µM.

Question: What does the source list for `CC1(C)N=C(N)N=C(N)N1c1cccc(OCCOc2cccc(C(F)(F)F)c2)c1`?
Answer: Ki [1]: 0.251 µM; EC50 (Leishmania major): 126 µM

Question: How did the Ki [1] turn out when `CC(=O)Nc1cccc(OCc2cccc(N3C(N)=NC(N)=NC3(C)C)c2)c1` was run?
Answer: Its Ki is 0.0759 µM.

Question: How did the Ki [1] turn out when `CC1(C)N=C(N)N=C(N)N1c1cccc([N+](=O)[O-])c1` was run?
Answer: The Ki was 10 µM.

Question: With `CCc1cccc(N2C(N)=NC(N)=NC2(C)C)c1` as the compound, how does the Ki [1] read?
Answer: The Ki was 1.95 µM.

Question: For `CC1(C)N=C(N)N=C(N)N1c1cccc(C(N)=O)c1`, which Ki [1] is on record?
Answer: Its Ki is 117 µM.

Question: `CCCCCc1ccc(OCc2cccc(N3C(N)=NC(N)=NC3(C)C)c2)cc1` was tested. Which Ki [1] did it give?
Answer: Its Ki is 0.339 µM.

Question: How did the Ki [1] turn out when `CC1(C)N=C(N)N=C(N)N1c1cccc(SCc2ccccc2)c1` was run?
Answer: The Ki was 0.224 µM.

Question: For `CC1(C)N=C(N)N=C(N)N1c1cccc(CSc2ccccc2)c1`, which Ki [1] is on record?
Answer: The Ki was 0.407 µM.

Question: How did the Ki [1] turn out when `CCCCCCOc1cccc(N2C(N)=NC(N)=NC2(C)C)c1` was run?
Answer: The Ki was 3.98 µM.

Question: `CC1(C)N=C(N)N=C(N)N1c1cccc(C(O)c2ccccc2)c1` (stereo not drawn) was tested. Which Ki [1] did it give?
Answer: The Ki was 42.7 µM.

Question: How did the Ki [1] turn out when `CC1(C)N=C(N)N=C(N)N1c1cccc(SCc2ccc(Cl)cc2)c1` was run?
Answer: The Ki was 0.11 µM.

Question: And the EC50 (Leishmania major)?
Answer: The EC50 was 60.3 µM.

Question: Which Ki [1] does the source give for `CCCCCCCCCCCCc1cccc(N2C(N)=NC(N)=NC2(C)C)c1` here?
Answer: The Ki was 0.0724 µM.

Question: What about the EC50 (Leishmania major) of the same compound?
Answer: The EC50 was 7.94 µM.

Question: How did the Ki [1] turn out when `CC1(C)N=C(N)N=C(N)N1c1cccc(CNc2ccc(S(N)(=O)=O)cc2)c1` was run?
Answer: Its Ki is 0.759 µM.

Question: Which Ki [1] does the source give for `COc1cccc(N2C(N)=NC(N)=NC2(C)C)c1` here?
Answer: Its Ki is 22.9 µM.

Question: How did the Ki [1] turn out when `CC1(C)N=C(N)N=C(N)N1c1cccc(S(N)(=O)=O)c1` was run?
Answer: The Ki was 363 µM.

Question: Which Ki [1] does the source give for `CC(C)(C)c1cccc(N2C(N)=NC(N)=NC2(C)C)c1` here?
Answer: Its Ki is 5.75 µM.

Question: Which Ki [1] does the source give for `CCOC(=O)c1cccc(N2C(N)=NC(N)=NC2(C)C)c1` here?
Answer: The Ki was 112 µM.

Question: How did the Ki [1] turn out when `CC1(C)N=C(N)N=C(N)N1c1cccc(C#N)c1` was run?
Answer: The Ki was 6.03 µM.

Question: Which Ki [1] does the source give for `CC1(C)N=C(N)N=C(N)N1c1cccc(O)c1` here?
Answer: The Ki was 53.7 µM.

Question: How did the Ki [1] turn out when `CCCCCCCCCCCOc1cccc(N2C(N)=NC(N)=NC2(C)C)c1` was run?
Answer: The Ki was 0.977 µM.

Question: `CC1(C)N=C(N)N=C(N)N1c1cccc(OCC23CC4CC(CC(C4)C2)C3)c1` was tested. Which Ki [1] did it give?
Answer: Its Ki is 3.09 µM.

Question: How did the Ki [1] turn out when `CC1(C)N=C(N)N=C(N)N1c1cccc(COc2cc(Cl)c(Cl)cc2Cl)c1` was run?
Answer: Its Ki is 0.0692 µM.

Question: And the EC50 (Leishmania major)?
Answer: Its EC50 is 25.1 µM.

Question: With `CCOc1cccc(N2C(N)=NC(N)=NC2(C)C)c1` as the compound, how does the Ki [1] read?
Answer: Its Ki is 38 µM.

Question: For `CCc1cccc(OCc2cccc(N3C(N)=NC(N)=NC3(C)C)c2)c1`, which Ki [1] is on record?
Answer: Its Ki is 0.126 µM.

Question: How did the Ki [1] turn out when `CC1(C)N=C(N)N=C(N)N1c1cccc(COc2cccc(C#N)c2)c1` was run?
Answer: Its Ki is 0.178 µM.

Question: `CCCCCCCCCCCCCCOc1cccc(N2C(N)=NC(N)=NC2(C)C)c1` was tested. Which Ki [1] did it give?
Answer: Its Ki is 5.89 µM.

Question: `CC1(C)N=C(N)N=C(N)N1c1cccc(COc2cccc(Cl)c2)c1` was tested. Which Ki [1] did it give?
Answer: The Ki was 0.224 µM.

Question: How did the Ki [1] turn out when `COc1cccc(OCc2cccc(N3C(N)=NC(N)=NC3(C)C)c2)c1` was run?
Answer: Its Ki is 0.151 µM.

Question: And the EC50 (Leishmania major)?
Answer: Its EC50 is 309 µM.

Question: `CC1(C)N=C(N)N=C(N)N1c1cccc(COc2cccc(CO)c2)c1` was tested. Which Ki [1] did it give?
Answer: Its Ki is 0.646 µM.

Question: How did the Ki [1] turn out when `CC1(C)N=C(N)N=C(N)N1c1cccc(OCCCCOc2cccc(C(F)(F)F)c2)c1` was run?
Answer: The Ki was 0.0759 µM.

Question: Which Ki [1] does the source give for `CC1(C)N=C(N)N=C(N)N1c1ccccc1` here?
Answer: Its Ki is 12.6 µM.

Question: For `CC(=O)c1cccc(N2C(N)=NC(N)=NC2(C)C)c1`, which Ki [1] is on record?
Answer: Its Ki is 39.8 µM.

Question: How did the Ki [1] turn out when `CC1(C)N=C(N)N=C(N)N1c1cccc(C(F)(F)F)c1` was run?
Answer: The Ki was 2.19 µM.

Question: How did the Ki [1] turn out when `CC1(C)N=C(N)N=C(N)N1c1cccc(Cl)c1` was run?
Answer: The Ki was 1.2 µM.

Question: How did the Ki [1] turn out when `CC1(C)N=C(N)N=C(N)N1c1cccc(OCc2ccccc2)c1` was run?
Answer: Its Ki is 1.91 µM.

Question: `CN(Cc1cnc2nc(N)nc(N)c2n1)c1ccc(C(=O)N[C@@H](CCC(=O)O)C(=O)O)cc1` [METHOTREXATE] was tested. Which EC50 (Leishmania major) did it give?
Answer: The EC50 was 1 µM.
